# Laboratory results: ChEMBL document CHEMBL4265940, “Synthesis of scutellarein derivatives with antiproliferative activity and selectivity through the intrinsic pathway” (Eur J Med Chem, 2018)
# Activity calls are given as the source filed them. No cut-off for these calls is given here.
# Legend:
# MCF7 [1] = test: Antiproliferative activity against human MCF7 cells after 72 hrs by MTT assay; assay type: functional, cell-based; settings: MCF7, 72 h
# Procedure, shortened: (§1)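 Log-phase tumour cells seeded and held 24 h at 37 °C in humidified 5% CO2, then exposed to test agents for 72 h. MTT (5 mg/mL stock) added for a further 4 h, formazan dissolved in DMSO with 10 min shaking at room temperature, optical density read, IC50 calculated.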
# L02 = test: Cytotoxicity against human LO2 cells assessed as decrease in cell viability after 72 hrs by MTT assay; assay type: cell-based; settings: L02, 72 h
# Procedure, shortened: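 L-O2 normal human liver cells tested for growth inhibition by MTT. Formazan was dissolved in DMSO and optical density read. IC50 values were derived.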
# A549 = test: Antiproliferative activity against human A549 cells after 72 hrs by MTT assay; assay type: functional, cell-based; settings: A549, 72 h; procedure, shortened: as §1
# Bel-7402 = test: Antiproliferative activity against human Bel7402 cells after 72 hrs by MTT assay; assay type: functional, cell-based; settings: Bel-7402, 72 h; procedure, shortened: as §1
# MCF7 [2] = test: Cell cycle arrest in human MCF7 cells assessed as accumulation at S phase at 3 uM after 48 hrs by propidium iodide staining based flow cytometry (reference value: 36.11%); assay type: functional
# MCF7 [3] = test: Induction of apoptosis in human MCF7 cells assessed as late apoptotic cells at 3 uM after 48 hrs by Annexin V-FITC/PI staining based flow cytometry (reference value: 1.99%); assay type: functional
# MCF7 [4] = test: Induction of mitochondrial membrane depolarization in human MCF7 cells assessed as collapse of mitochondrial membrane potential at 3 uM after 48 hrs by JC-1 staining based flow cytometry (reference value: 1.61%); assay type: functional
# Procedure, shortened: (§2)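 Log-phase MCF-7 cells treated at 0, 0.75, 1.5 and 3 µM for 48 h, washed with PBS, then stained with JC-1 in the dark per kit instructions. The percentage of cells with collapsed membrane potential was measured by flow cytometry relative to untreated control.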
# MCF7 [5] = test: Cell cycle arrest in human MCF7 cells assessed as accumulation at S phase at 0.75 uM after 48 hrs by propidium iodide staining based flow cytometry (reference value: 36.11%); assay type: functional
# MCF7 [6] = test: Cell cycle arrest in human MCF7 cells assessed as accumulation at G2/M phase at 1.5 uM after 48 hrs by propidium iodide staining based flow cytometry (reference value: 22.40%); assay type: functional
# MCF7 [7] = test: Induction of apoptosis in human MCF7 cells assessed as increase in caspase-3 level at 0.75 to 3 uM after 48 hrs by Western blot analysis; assay type: functional, cell-based
# Procedure, shortened: (§3)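 MCF-7 cells treated 48 h at 0, 0.75, 1.5 and 3 µM, lysed, and spun at 14000 g for 10 min at 4 °C. Protein was measured by BCA and 25 µg lysate run on 12% SDS-PAGE, then transferred to nitrocellulose and blocked with 5% milk. Blots were probed overnight at 4 °C with monoclonal antibodies to Bcl-2, Bax, cyto-c, caspase-9, caspase-3 and GAPDH, with ECL detection.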
# MCF7 [8] = test: Cell cycle arrest in human MCF7 cells assessed as accumulation at S phase at 1.5 uM after 48 hrs by propidium iodide staining based flow cytometry (reference value: 36.11%); assay type: functional
# MCF7 [9] = test: Induction of apoptosis in human MCF7 cells assessed as necrotic cells at 1.5 uM after 48 hrs by Annexin V-FITC/PI staining based flow cytometry (reference value: 0.19%); assay type: functional
# MCF7 [10] = test: Induction of mitochondrial membrane depolarization in human MCF7 cells assessed as collapse of mitochondrial membrane potential at 1.5 uM after 48 hrs by JC-1 staining based flow cytometry (reference value: 1.61%); assay type: functional; procedure, shortened: as §2
# MCF7 [11] = test: Induction of mitochondrial membrane depolarization in human MCF7 cells assessed as collapse of mitochondrial membrane potential at 0.75 uM after 48 hrs by JC-1 staining based flow cytometry (reference value: 1.61%); assay type: functional; procedure, shortened: as §2
# MCF7 [12] = test: Induction of apoptosis in human MCF7 cells assessed as late apoptotic cells at 0.75 uM after 48 hrs by Annexin V-FITC/PI staining based flow cytometry (reference value: 1.99%); assay type: functional
# MCF7 [13] = test: Induction of apoptosis in human MCF7 cells assessed as late apoptotic cells at 1.5 uM after 48 hrs by Annexin V-FITC/PI staining based flow cytometry (reference value: 1.99%); assay type: functional
# MCF7 [14] = test: Cell cycle arrest in human MCF7 cells assessed as accumulation at G1 phase at 3 uM after 48 hrs by propidium iodide staining based flow cytometry (reference value: 41.49%); assay type: functional
# MCF7 [15] = test: Induction of apoptosis in human MCF7 cells assessed as increase in caspase-9 level at 0.75 to 3 uM after 48 hrs by Western blot analysis; assay type: functional, cell-based; procedure, shortened: as §3
# MCF7 [16] = test: Induction of apoptosis in human MCF7 cells assessed as downregulation of Bcl-2 after 48 hrs by Western blot analysis; assay type: functional, cell-based; procedure, shortened: as §3
# MCF7 [17] = test: Cell cycle arrest in human MCF7 cells assessed as accumulation at G1 phase at 1.5 uM after 48 hrs by propidium iodide staining based flow cytometry (reference value: 41.49%); assay type: functional
# MCF7 [18] = test: Cell cycle arrest in human MCF7 cells assessed as accumulation at G2/M phase at 0.75 uM after 48 hrs by propidium iodide staining based flow cytometry (reference value: 22.40%); assay type: functional
# MCF7 [19] = test: Induction of apoptosis in human MCF7 cells assessed as early apoptotic cells at 0.75 uM after 48 hrs by Annexin V-FITC/PI staining based flow cytometry (reference value: 4.10%); assay type: functional
# MCF7 [20] = test: Induction of apoptosis in human MCF7 cells assessed as viable cells at 0.75 uM after 48 hrs by Annexin V-FITC/PI staining based flow cytometry (reference value: 93.72%); assay type: functional; settings: MCF7, 48 h, read-out: Activity
# MCF7 [21] = test: Induction of apoptosis in human MCF7 cells after 48 hrs by Annexin V-FITC/PI staining based flow cytometry; assay type: functional, cell-based
# MCF7 [22] = test: Induction of apoptosis in human MCF7 cells assessed as increase in cytochrome c release at 0.75 to 3 uM after 48 hrs by Western blot analysis; assay type: functional, cell-based; procedure, shortened: as §3
# MCF7 [23] = test: Induction of apoptosis in human MCF7 cells assessed as viable cells at 3 uM after 48 hrs by Annexin V-FITC/PI staining based flow cytometry (reference value: 93.72%); assay type: functional; settings: MCF7, 48 h, read-out: Activity
# MCF7 [24] = test: Induction of apoptosis in human MCF7 cells assessed as necrotic cells at 0.75 uM after 48 hrs by Annexin V-FITC/PI staining based flow cytometry (reference value: 0.19%); assay type: functional
# MCF7 [25] = test: Induction of apoptosis in human MCF7 cells assessed as viable cells at 1.5 uM after 48 hrs by Annexin V-FITC/PI staining based flow cytometry (reference value: 93.72%); assay type: functional; settings: MCF7, 48 h, read-out: Activity
# MCF7 [26] = test: Cell cycle arrest in human MCF7 cells assessed as accumulation at G1 phase after 48 hrs by propidium iodide staining based flow cytometry; assay type: functional
# MCF7 [27] = test: Induction of apoptosis in human MCF7 cells assessed as early apoptotic cells at 3 uM after 48 hrs by Annexin V-FITC/PI staining based flow cytometry (reference value: 4.10%); assay type: functional
# MCF7 [28] = test: Induction of apoptosis in human MCF7 cells assessed as upregulation of Bax after 48 hrs by Western blot analysis; assay type: functional, cell-based; procedure, shortened: as §3
# MCF7 [29] = test: Cell cycle arrest in human MCF7 cells assessed as accumulation at G2/M phase at 3 uM after 48 hrs by propidium iodide staining based flow cytometry (reference value: 22.40%); assay type: functional
# MCF7 [30] = test: Induction of mitochondrial membrane depolarization in human MCF7 cells after 48 hrs by JC-1 staining based flow cytometry; assay type: functional, cell-based; procedure, shortened: as §2
# MCF7 [31] = test: Cell cycle arrest in human MCF7 cells assessed as accumulation at G1 phase at 0.75 uM after 48 hrs by propidium iodide staining based flow cytometry (reference value: 41.49%); assay type: functional
# MCF7 [32] = test: Induction of apoptosis in human MCF7 cells assessed as early apoptotic cells at 1.5 uM after 48 hrs by Annexin V-FITC/PI staining based flow cytometry (reference value: 4.10%); assay type: functional
# MCF7 [33] = test: Induction of apoptosis in human MCF7 cells assessed as necrotic cells at 3 uM after 48 hrs by Annexin V-FITC/PI staining based flow cytometry (reference value: 0.19%); assay type: functional
smiles,measurement,setting,value
O=C(OCCCCCOc1ccc(-c2cc(=O)c3c(O)c(O)c(O)cc3o2)cc1)c1ccc(N(CCCl)CCCl)cc1,IC50,MCF7 [1],4.78 µM
same,IC50,L02,> 50 µM
same,IC50,A549,23.5 µM
same,IC50,Bel-7402,4.59 µM
O=c1[nH]cc(F)c(=O)[nH]1 [FLUOROURACIL],IC50,MCF7 [1],27.9 µM
same,IC50,A549,2.05 µM
same,IC50,Bel-7402,18.7 µM
O=C(OCCCCOc1ccc(-c2cc(=O)c3c(O)c(O)c(O)cc3o2)cc1)c1ccc(N(CCCl)CCCl)cc1,IC50,MCF7 [1],3.55 µM
same,IC50,L02,> 50 µM
same,IC50,A549,21.5 µM
same,IC50,Bel-7402,9.07 µM
COc1cc2oc(-c3ccc(OCCCCCOC(=O)c4ccc(N(CCCl)CCCl)cc4)cc3)cc(=O)c2c(O)c1OC,IC50,MCF7 [1],> 50 µM
same,IC50,L02,> 50 µM
same,IC50,A549,> 50 µM
same,IC50,Bel-7402,32.5 µM
O=C(O)CCCc1ccc(N(CCCl)CCCl)cc1 [CHLORAMBUCIL],IC50,MCF7 [1],> 50 µM
same,IC50,L02,> 50 µM
same,IC50,A549,> 50 µM
same,IC50,Bel-7402,> 50 µM
O=C(OCCCCCOc1ccc(-c2cc(=O)c3c(O)c4c(cc3o2)OCCO4)cc1)c1ccc(N(CCCl)CCCl)cc1,IC50,MCF7 [1],34.7 µM
same,IC50,L02,> 50 µM
same,IC50,A549,> 50 µM
same,IC50,Bel-7402,45.7 µM
COc1cc2oc(-c3ccc(OCCCOC(=O)c4ccc(N(CCCl)CCCl)cc4)cc3)cc(=O)c2c(O)c1OC,IC50,MCF7 [1],> 50 µM
same,IC50,L02,> 50 µM
same,IC50,A549,> 50 µM
same,IC50,Bel-7402,27.8 µM
O=C(OCCCCOc1ccc(-c2cc(=O)c3c(O)c4c(cc3o2)OCCO4)cc1)c1ccc(N(CCCl)CCCl)cc1,IC50,MCF7 [1],> 50 µM
same,IC50,L02,> 50 µM
same,IC50,A549,> 50 µM
same,IC50,Bel-7402,37.6 µM
COc1cc2oc(-c3ccc(OCCCCOC(=O)c4ccc(N(CCCl)CCCl)cc4)cc3)cc(=O)c2c(O)c1OC,IC50,MCF7 [1],> 50 µM
same,IC50,L02,> 50 µM
same,IC50,A549,47.3 µM
same,IC50,Bel-7402,25.7 µM
O=C(OCCCOc1ccc(-c2cc(=O)c3c(O)c(O)c(O)cc3o2)cc1)c1ccc(N(CCCl)CCCl)cc1,Activity,MCF7 [2],29.04%
same,Activity,MCF7 [3],26.73%
same,Activity,MCF7 [4],64.8%
same,Activity,MCF7 [5],34.67%
same,Activity,MCF7 [6],18.56%
same,Activity,MCF7 [7],Active
same,Activity,MCF7 [8],30.44%
same,Activity,MCF7 [9],1.85%
same,Activity,MCF7 [10],43.48%
same,Activity,MCF7 [11],19.61%
same,IC50,MCF7 [1],1.5 µM
same,Activity,MCF7 [12],3.92%
same,Activity,MCF7 [13],9.46%
same,Activity,MCF7 [14],59.49%
same,Activity,MCF7 [15],Active
same,Activity,MCF7 [16],Dose-dependent effect
same,Activity,MCF7 [17],50.99%
same,Activity,MCF7 [18],21.17%
same,Activity,MCF7 [19],12.07%
same,viability at 0.75 µM,MCF7 [20],83.8%
same,Activity,MCF7 [21],Dose-dependent effect
same,Activity,MCF7 [22],Active
same,viability at 3 µM,MCF7 [23],31.5%
same,Activity,MCF7 [24],0.17%
same,viability at 1.5 µM,MCF7 [25],68.8%
same,Activity,MCF7 [26],Dose-dependent effect
same,Activity,MCF7 [27],38.48%
same,IC50,L02,> 50 µM
same,Activity,MCF7 [28],Dose-dependent effect
same,Activity,MCF7 [29],11.47%
same,IC50,A549,> 50 µM
same,Activity,MCF7 [30],Dose-dependent effect
same,IC50,Bel-7402,7.96 µM
same,Activity,MCF7 [31],44.16%
same,Activity,MCF7 [32],19.85%
same,Activity,MCF7 [33],3.26%
O=C(OCCCOc1ccc(-c2cc(=O)c3c(O)c4c(cc3o2)OCCO4)cc1)c1ccc(N(CCCl)CCCl)cc1,IC50,MCF7 [1],45 µM
same,IC50,L02,> 50 µM
same,IC50,A549,44.5 µM
same,IC50,Bel-7402,> 50 µM
